Laboratory results taken from ChEMBL document CHEMBL4038284, “Synthesis of novel quinoline-based 4,5-dihydro-1H-pyrazoles as potential anticancer, antifungal, antibacterial and antiprotozoal agents” (Eur J Med Chem, 2017).
In brackets after ≈: the same amount, converted by molar mass. Activity calls are given as the source filed them. The calls are words filed in the database; no cut-off is given here.

Columns and labels:
[1] = tested on: Klebsiella pneumoniae; experiment: Antibacterial activity against carbapenemase positive Klebsiella pneumoniae BAA 1705 after 24 hrs by resazurin dye based microdilution assay; assay type: functional; details: BAA 1705, 24 h
In short: (§1)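 MIC taken as the lowest concentration giving visible inhibition and/or by resazurin (1 mg/mL). Gentamicin was the control. Run in duplicate, repeated at least three times.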

[2] = tested on: CCRF-CEM; experiment: Growth inhibition of human CCRF-CEM cells at 10 uM incubated for 48 hrs by sulforhodamine B assay; assay type: functional, cell-based
In short: (§2)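 NCI 60-cell-line screen at a single 10 µM dose. Cells in RPMI-1640 with 5% FBS and 2 mM L-glutamine, pre-incubated 24 h, then treated for 48 h at 37 °C. TCA fixation, sulforhodamine B staining, absorbance at 515 nm. Percentage growth calculated against time-zero and untreated controls.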

[3] = tested on: HL-60(TB); experiment: Growth inhibition of human HL-60(TB) cells at 10 uM incubated for 48 hrs by sulforhodamine B assay; assay type: functional, cell-based
In short: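 NCI 60-line single-dose screen at 10 μM, 48 h. Cells in RPMI-1640 with 5% FBS and 2 mM L-glutamine at 37 °C, 5% CO2. Growth measured by TCA fixation and SRB staining (515 nm), relative to time-zero and untreated control wells.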

[4] = tested on: K562; experiment: Growth inhibition of human K562 cells at 10 uM incubated for 48 hrs by sulforhodamine B assay; assay type: functional, cell-based
In short: (§3)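 NCI 60-line panel, single 10 μM dose. Cells were grown in RPMI-1640 with 5% FBS and 2 mM L-glutamine and pre-incubated 24 h before compound addition (DMSO stock). Exposure was 48 h at 37 °C, 5% CO2. Cells were fixed with cold TCA (10% final), stained with 0.4% SRB, bound dye dissolved in 10 mM Tris base, A515 read. Growth was taken relative to time-zero and untreated control plates.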

[5] = tested on: MOLT-4; experiment: Growth inhibition of human MOLT4 cells at 10 uM incubated for 48 hrs by sulforhodamine B assay; assay type: functional, cell-based; in short: as §3
[6] = tested on: HOP-62; experiment: Growth inhibition of human HOP62 cells at 10 uM incubated for 48 hrs by sulforhodamine B assay; assay type: functional, cell-based; in short: as §2
[7] = tested on: COLO 205; experiment: Growth inhibition of human COLO205 cells at 10 uM incubated for 48 hrs by sulforhodamine B assay; assay type: functional, cell-based; in short: as §2
[8] = tested on: SF-268; experiment: Growth inhibition of human SF268 cells at 10 uM incubated for 48 hrs by sulforhodamine B assay; assay type: functional, cell-based; in short: as §3
[9] = tested on: SF-539; experiment: Growth inhibition of human SF539 cells at 10 uM incubated for 48 hrs by sulforhodamine B assay; assay type: functional, cell-based; in short: as §3
[10] = tested on: SNB-75; experiment: Growth inhibition of human SNB75 cells at 10 uM incubated for 48 hrs by sulforhodamine B assay; assay type: functional, cell-based
In short: (§4)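 NCI-60 single-dose screen at 10 µM for 48 h. Cells were grown in RPMI-1640 with 5% FBS and 2 mM L-glutamine and preincubated 24 h before compound. Time-zero plates were TCA-fixed at compound addition. After exposure, cells were TCA-fixed, stained with SRB and read at 515 nm. Percentage growth was calculated against time-zero and untreated-control absorbances.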

[11] = tested on: U-251; experiment: Growth inhibition of human U251 cells at 10 uM incubated for 48 hrs by sulforhodamine B assay; assay type: functional, cell-based; in short: as §4
[12] = tested on: Malme-3M; experiment: Growth inhibition of human MALME-3M cells at 10 uM incubated for 48 hrs by sulforhodamine B assay; assay type: functional, cell-based; in short: as §3
[13] = tested on: MDA-MB-435; experiment: Growth inhibition of human MDA-MB-435 cells at 10 uM incubated for 48 hrs by sulforhodamine B assay; assay type: functional, cell-based; in short: as §3
[14] = tested on: SK-MEL-28; experiment: Growth inhibition of human SK-MEL-28 cells at 10 uM incubated for 48 hrs by sulforhodamine B assay; assay type: functional, cell-based; in short: as §4
[15] = tested on: OVCAR-5; experiment: Growth inhibition of human OVCAR5 cells at 10 uM incubated for 48 hrs by sulforhodamine B assay; assay type: functional, cell-based; in short: as §3
[16] = tested on: 786-0; experiment: Growth inhibition of human 786-0 cells at 10 uM incubated for 48 hrs by sulforhodamine B assay; assay type: functional, cell-based; in short: as §2
[17] = tested on: T47D; experiment: Growth inhibition of human T47D cells at 10 uM incubated for 48 hrs by sulforhodamine B assay; assay type: functional, cell-based; in short: as §4
[18] = tested on: Candida albicans; experiment: Antifungal activity against Candida albicans ATCC 10231 incubated for 48 hrs under dark condition by broth microdilution method; assay type: functional; details: ATCC 10231, 48 h
In short: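 CLSI M27-A3 broth microdilution in RPMI-1640, DMSO ≤1%, compounds at 250-0.98 µg/mL final. Inoculum 1-5 × 10^3 CFU/mL. Incubated 48 h at 30 °C in a moist dark chamber, read at OD405. MIC80 and MIC50 taken from % inhibition dose-response curves (mean ± SEM, triplicate). Amphotericin B was the positive control.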

[19] = tested on: Candida albicans; experiment: Growth inhibition of Candida albicans ATCC 10231 at 250 ug/ml incubated for 48 hrs under dark condition by broth microdilution method relative to control; assay type: functional; details: ATCC 10231, 48 h, read-out: GI
In short: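 CLSI M27-A3 broth microdilution in RPMI-1640, DMSO ≤1%. Inoculum 1-5 × 10^3 CFU/mL. Incubated 48 h at 30 °C, dark. % inhibition = 100 − (OD405 test − sterility control)/(OD405 growth control − sterility control), with growth and sterility control wells. Triplicate.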

[20] = tested on: Candida albicans; experiment: Growth inhibition of Candida albicans ATCC 10231 at 3.4 ug/ml incubated for 48 hrs under dark condition by broth microdilution method relative to control; assay type: functional; details: ATCC 10231, 48 h, read-out: GI
[21] = tested on: Pseudomonas aeruginosa; experiment: Antibacterial activity against Pseudomonas aeruginosa ATCC 27853 after 24 hrs by resazurin dye based microdilution assay; assay type: functional; details: ATCC 27853, 24 h; in short: as §1
[22] = tested on: Neisseria gonorrhoeae; experiment: Antibacterial activity against beta lactamase positive Neisseria gonorrhoeae ATCC 31426 by oxidase test; assay type: functional
In short: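 Agar dilution MIC on GC agar with 1% isovitalex containing increasing compound concentrations. Plates inoculated with about 1×10^4 CFU (5 µL). MIC is the lowest concentration that inhibited growth, with growth confirmed by oxidase test. Run in duplicate, repeated at least three times.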

[23] = tested on: Plasmodium falciparum; experiment: Antiplasmodial activity against chloroquine-sensitive Plasmodium falciparum 3D7 assessed as reduction in parasitic LDH activity after 48 hrs by Malstat reagent based […] method; assay type: functional; details: 3D7, 48 h
In short: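 Unsynchronized P. falciparum 3D7 at 0.5% parasitemia and 1% hematocrit in RPMI with 3% Albumax II. Exposed to 100, 25, 6.25 and 1.56 µg/mL for 48 h at 37 °C under 90% N2/5% CO2/5% O2. After three freeze-thaw cycles, LDH measured with Malstat and NBT/PES, 1 h in the dark, read at 650 nm. IC50 by Probit; triplicate, ≥2 experiments.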

[24] = tested on: Trypanosoma cruzi; experiment: Antitrypanosomal activity against Trypanosoma cruzi Tulahuen intracellular amastigote harboring LacZ infected in human U937 cells after 72 hrs by CPRG/Nonidet reagent based spectrophotometric method; assay type: functional, cell-based; details: U-937, 72 h
In short: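 U-937 cells at 2.5 × 10^5 cells/mL in RPMI-1640 with 10% serum and 0.1 µg/mL PMA were infected with β-galactosidase-transfected Tulahuen epimastigotes at 5 parasites per cell. Infected cells were exposed to 50, 12.5, 3.125 and 0.78 µg/mL for 72 h. CPRG (100 uM) and 0.1% Nonidet P-40 were added for 3 h, read at 570 nm. EC50 by Probit. Triplicate, at least two experiments; benznidazole as reference.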

Row | SMILES | MIC [1] [µg/mL] | growth inhibition (GI) [2] | growth inhibition (GI) [3] | growth inhibition (GI) [4] | growth inhibition (GI) [5] | growth inhibition (GI) [6] | growth inhibition (GI) [7] | growth inhibition (GI) [8] | growth inhibition (GI) [9] | growth inhibition (GI) [10] | growth inhibition (GI) [11] | growth inhibition (GI) [12] | MIC50 [18] [µg/mL] | MIC80 [18] [µg/mL] | inhibition of growth at 250 µg/mL [19] [%] | inhibition of growth at 3.4 µg/mL [20] [%] | MIC [21] [µg/mL] | MIC [22] [µg/mL] | EC50 [23] [µg/mL] | EC50 [24] [µg/mL] | other results
1 | COc1ccc(C2=NN(c3ccccc3)C(c3cccc(Nc4ccnc5cc(Cl)ccc45)c3)C2)cc1 (centres undefined) | > 1000 | inactive | inactive | inactive | inactive | inactive | inactive | inactive | inactive | inactive | inactive | inactive | ≥ 250 | ≥ 250 | 25.6 | 0.38 | > 1000 | > 1000 | 13.7 (≈ 27 µM) | 86.8 (≈ 172 µM) | growth inhibition (GI) [13]: inactive; growth inhibition (GI) [14]: inactive; growth inhibition (GI) [15]: inactive; growth inhibition (GI) [16]: inactive; growth inhibition (GI) [17]: inactive
2 | Clc1ccc(C2=NN(c3ccc(Cl)cc3)C(c3cccc(Nc4ccnc5cc(Cl)ccc45)c3)C2)cc1 (centres undefined) | > 1000 | inactive | inactive | inactive | inactive | inactive | inactive | inactive | inactive | inactive | inactive | inactive | ≥ 250 | ≥ 250 | 40.4 | 0 | > 1000 | > 1000 | 10.3 (≈ 18.9 µM) | 55.8 (≈ 103 µM) | growth inhibition (GI) [13]: inactive; growth inhibition (GI) [14]: inactive; growth inhibition (GI) [15]: inactive; growth inhibition (GI) [16]: inactive; growth inhibition (GI) [17]: inactive
3 | COc1ccc(C2=NN(C=O)C(c3cccc(Nc4ccnc5cc(Cl)ccc45)c3)C2)cc1 (centres undefined) | > 1000 | Active | Active | Active | Active | Active | Active | Active | Active | Active | Active | Active | ≥ 250 | ≥ 250 | 34.5 | 3.51 | > 1000 | > 1000 | 16.1 (≈ 35.3 µM) | > 0.15 | growth inhibition (GI) [13]: Active; growth inhibition (GI) [14]: Active; growth inhibition (GI) [15]: Active; growth inhibition (GI) [16]: Active; growth inhibition (GI) [17]: Active
4 | COc1cc(C2=NN(c3ccc(Cl)cc3)C(c3cccc(Nc4ccnc5cc(Cl)ccc45)c3)C2)cc(OC)c1OC (centres undefined) | > 1000 | inactive | inactive | inactive | inactive | inactive | inactive | inactive | inactive | inactive | inactive | inactive | ≥ 250 | ≥ 250 | 26.5 | 2.27 | > 1000 | > 1000 | 44.6 (≈ 74.3 µM) | 22.6 (≈ 37.7 µM) | growth inhibition (GI) [13]: inactive; growth inhibition (GI) [14]: inactive; growth inhibition (GI) [15]: inactive; growth inhibition (GI) [16]: inactive; growth inhibition (GI) [17]: inactive
5 | O=Cc1cccc(Nc2ccnc3cc(Cl)ccc23)c1 | 250 (≈ 884 µM) | – | – | – | – | – | – | – | – | – | – | – | 250 (≈ 884 µM) | ≥ 250 | 59.2 | 1.33 | > 1000 | 500 (≈ 1770 µM) | 14.2 (≈ 50.1 µM) | 1.15 (≈ 4.07 µM) | –
